Measurements from publication PMC3820002 (Neuropharmacology, 2010).
Values joined by “and” are separate entries in the source; they are usually repeats but may differ in a detail not shown here. Identical values can stand only once.

How the values were obtained:
[1] = tested on: D3 dopamine receptor; conditions: transfected CHO cells; maximum 10^-5 M; ref Grundt et al., 2005; cited from earlier work
[2] = tested on: unilaterally lesioned rats; assay: L-dopa dependent abnormal involuntary movements; assay type: in vivo, rat; conditions: for Normalized total AIMs score, percent relative to vehicle control: 10 mg/kg
[3] = tested on: unilaterally lesioned rats; assay: Rotarod test of motor performance and coordination; assay type: in vivo, rat; conditions: 10 mg/kg i.p.; 30 and 60 minutes post drug administration; p ≥ 0.10
[4] = molecular target: D3 dopamine receptors (Homo sapiens, UniProt P35462); assay type: cell-based; conditions: transfected HEK cells; test ligand 10 nM; relative to quinpirole
D3 dopamine receptors, sequence (P35462 whole entry): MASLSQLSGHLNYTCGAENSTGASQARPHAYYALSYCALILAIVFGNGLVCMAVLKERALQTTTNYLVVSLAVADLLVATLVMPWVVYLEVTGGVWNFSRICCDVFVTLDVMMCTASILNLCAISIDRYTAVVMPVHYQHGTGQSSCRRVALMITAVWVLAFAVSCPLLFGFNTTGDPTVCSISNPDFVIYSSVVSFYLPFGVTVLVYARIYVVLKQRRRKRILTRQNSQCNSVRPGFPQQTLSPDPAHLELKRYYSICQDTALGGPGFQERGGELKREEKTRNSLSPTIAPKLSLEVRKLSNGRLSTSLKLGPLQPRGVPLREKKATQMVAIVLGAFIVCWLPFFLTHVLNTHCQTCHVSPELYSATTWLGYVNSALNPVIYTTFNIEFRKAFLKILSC

[5] = tested on: human D3 dopamine receptor; conditions: binding; ref Grundt et al., 2005; cited from earlier work
[6] = tested on: unilaterally lesioned rats; assay: Cylinder test of forelimb usage; assay type: in vivo, rat; conditions: PG01042 10 mg/kg with L-dopa/benserazide 8 mg/kg each
How it was run: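 Unilaterally lesioned rats received saline, L-dopa plus benserazide (8 mg/kg each), or these with the test compound (10 mg/kg). In the cylinder, an observer scored which forelimb first touched the Plexiglas wall (left, right or both) during rearing. The right forelimb was contralateral to the lesion. Scoring began 12 min (5 min) and 20 min (until >13 touches/rat) post injection. Read-out was percent usage, n = 7.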

[7] = molecular target: human D2 dopamine receptor; conditions: read-out: Ki at dopamine D2 receptors; ref Grundt et al., 2005; cited from earlier work
[8] = tested on: unilaterally lesioned rats; assay: Apomorphine-dependent AIMs in unilaterally lesioned rats; assay type: in vivo, rat
How it was run: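 Unilaterally lesioned rats received the test compound (10 mg/kg i.p.) or vehicle, immediately followed by apomorphine 0.05 mg/kg s.c. Total AIMs scores were summed over time and expressed as percent of vehicle control, as mean ± S.E.M., n = 12. Periods analysed: 0–60, 0–40 and 50–60 min.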

[9] = tested on: D2 dopamine receptor; conditions: transfected CHO cells; maximum 10^-5 M; ref Grundt et al., 2005; cited from earlier work
[10] = tested on: rat; conditions: ref ScienceLab.com; cited from earlier work
[11] = 10 mg/kg i.p., 0 min pretreatment, L-dopa/benserazide 8 mg/kg each, n = 12

## O=C(NCCCCN1CCN(c2cccc(Cl)c2Cl)CC1)c1ccc(-c2cccnc2)cc1 [PG01042, N-(4-(4-(2,3-dichlorophenyl)piperazin-1-yl)butyl)-4-(pyridin-3-yl)benzamide]
[1]
  Intrinsic activity at D3 receptors, mitogenic assay: partial agonist
[2]; 1 mg/kg i.p., 0 min pretreatment, L-dopa/benserazide 8 mg/kg each, n = 12
  Mean reduction in the total AIMs score: 8.4 ± 7.3%
[2]; 3 mg/kg i.p., 0 min pretreatment, L-dopa/benserazide 8 mg/kg each, n = 12, dose response experiment
  Mean reduction in the total AIMs score: 25.2 ± 4.4%
[2]; [11]
  Percent reduction of axial twisting AIM score: 78.5 ± 4.6%
  Percent reduction of forelimb movement AIM score: 56% and 56.0 ± 3.1%
  Percent reduction of locomotion AIM score: 80.4 ± 9.5%
  Percent reduction of orolingual AIM score: 76.5 ± 10.8%
[2]; 10 mg/kg i.p., during the 60 min pretreatment period before L-dopa
  Precipitation of AIMs by test drug alone: did not precipitate any AIMs
[2]; 0 minutes pretreatment before L-dopa/benserazide 8 mg/kg
  Normalized total AIMs score, percent relative to vehicle control: 29.4 ± 6.1%
[2]; 60 minutes pretreatment before L-dopa/benserazide 8 mg/kg
  Normalized total AIMs score, percent relative to vehicle control: 68.0 ± 8.6%
[2]; PG01042 3 mg/kg simultaneously with L-dopa 8 mg/kg i.p., F(1,22) = 14.4, n = 12
  Effect on total AIM scores versus vehicle control: significantly attenuate
[2]; i.p., 0 min pretreatment, doses 0 to 10 mg/kg, L-dopa/benserazide 8 mg/kg each
  IC50 for attenuation of total AIMs score, linear regression analysis: 6.6 mg/kg
[2]; i.p., 0 min pretreatment, curve constrained to 0 and 100%, r^2 = 0.98
  IC50 for attenuation of total AIMs score, one site fit: 5.6 mg/kg
[3]
  Latency to fall on rotarod versus vehicle control: no statistical significant difference
[4]
  Intrinsic activity at D3 receptors, adenylyl cyclase inhibition: agonist
[5]
  D3 selectivity compared to the D2 dopamine receptor subtype: 39 fold and > 39 fold
[6]; 12 minutes post injection, n = 7
  Use of right (compromised) forelimb: 70.1 ± 2.3%
[6]; 20 minutes post injection
  Use of right paw: 85.0 ± 4.6%
[7]
  Ki: 18.2 nM
[8]; 10 mg/kg i.p. simultaneously with apomorphine 0.05 mg/kg s.c., 0 to 60 minutes, n = 12
  Percent reduction in the total AIMs score, apomorphine-dependent: 14.5 ± 3.0%
[8]; PG01042 simultaneously with apomorphine 0.05 mg/kg s.c., whole time period
  Percent attenuation of the AIMs minus locomotor scores, apomorphine-dependent: approximately 15%
[9]
  Intrinsic activity at D2 receptors, mitogenic assay: partial agonist

## Cl.O=C1CC2(CCCC2)CC(=O)N1CCCCN1CCN(c2ncccn2)CC1 [buspirone, N-[4-[4-(2-pyrimidinyl)-1-piperazinyl]butyl]-8-azaspiro[4.5]decane-7,9-dione hydrochloride, reference compound]
[2]; buspirone 1 mg/kg i.p. with L-dopa 8 mg/kg and benserazide 8 mg/kg, n = 12
  %Reduction of total AIMs values: 34.8 ± 6.2%
[2]; buspirone 4 mg/kg 30 minutes prior to L-dopa 8 mg/kg i.p., p < 0.001, n = 10
  Effect on total AIM scores versus vehicle control: significant reduction

## COc1ccccc1N1CCN(CCN(C(=O)C2CCCCC2)c2ccccn2)CC1 [WAY 100635, reference compound]
[2]; WAY 100635 1 mg/kg 10 min before PG01037 3 mg/kg, L-dopa 8 mg/kg i.p.
  Reduction in the attenuation of total AIMs score by PG01037: no reduction

## C[S+](C)[O-] [DMSO, dimethylsulfoxide]
[10]
  Oral acute LD50: 14500 mg/kg

## O=C(NC/C=C/CN1CCN(c2cccc(Cl)c2Cl)CC1)c1ccc(-c2ccccn2)cc1 [PG01037, (E)-N-(4-(4-(2,3-dichlorophenyl)piperazin-1-yl)but-2-enyl)-4-(pyridin-2-yl)benzamide]
[1]
  Intrinsic activity at D3 receptors, mitogenic assay: antagonist
[4]
  Intrinsic activity at D3 receptors, adenylyl cyclase inhibition: antagonist
